Experimental data from ChEMBL document CHEMBL2057204, “Synthesis, biological evaluation, and molecular docking studies of N-((1,3-diphenyl-1H-pyrazol-4-yl)methyl)aniline derivatives as novel anticancer agents” (Bioorg Med Chem, 2012).

How the values were obtained:
[1] = molecular target: Cyclin-dependent kinase 2/cyclin E1 (Homo sapiens, UniProt P24941); experiment: Inhibition of CDK2/cyclin E; type: protein-complex assay
[2] = tested on: MCF7; experiment: Antiproliferative activity against human MCF7 cells after 48 hrs by MTT assay; type: functional, cell-based; conditions: MCF7, 48 h
How it was run: (§1)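 Cells grown to log phase in RPMI 1640 with 10% FBS, diluted to 2 × 10⁴ cells/mL in complete medium and seeded into 96-well plates. Plates held 24 h at 37 °C, 5% CO₂ before compound exposure. After a 4 h incubation, absorbance read at 570 nm on a microplate reader. Three replicate wells per concentration; each assay run at least three times; IC₅₀ reported.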

[3] = tested on: B16-F10; experiment: Antiproliferative activity against mouse B16F10 cells after 48 hrs by MTT assay; type: functional, cell-based; conditions: B16-F10, 48 h; how it was run: as §1

Structure (SMILES)	IC50 [1]	IC50 [2]	IC50 [3]
Fc1ccc(NCc2cn(-c3ccccc3)nc2-c2ccc(Cl)cc2)cc1	0.98 µM	1.88 µM	2.12 µM
Clc1ccc(NCc2cn(-c3ccccc3)nc2-c2ccc(Cl)cc2)cc1	1.18 µM	2.28 µM	2.45 µM
Clc1ccc(-c2nn(-c3ccccc3)cc2CNc2ccc(Br)cc2)cc1	1.85 µM	2.62 µM	3.01 µM
Cc1ccc(NCc2cn(-c3ccccc3)nc2-c2ccc(Cl)cc2)cc1	2.08 µM	3.11 µM	3.48 µM
Fc1ccc(NCc2cn(-c3ccccc3)nc2-c2ccc(Br)cc2)cc1	2.36 µM	3.96 µM	4.18 µM
Clc1ccc(NCc2cn(-c3ccccc3)nc2-c2ccc(Br)cc2)cc1	2.56 µM	4.15 µM	4.29 µM
Brc1ccc(NCc2cn(-c3ccccc3)nc2-c2ccc(Br)cc2)cc1	2.78 µM	5 µM	5.27 µM
Cc1ccc(NCc2cn(-c3ccccc3)nc2-c2ccc(Br)cc2)cc1	3.02 µM	5.38 µM	5.98 µM
Cc1ccc(-c2nn(-c3ccccc3)cc2CNc2ccc(F)cc2)cc1	3.6 µM	5.88 µM	5.67 µM
Cc1ccc(-c2nn(-c3ccccc3)cc2CNc2ccc(Cl)cc2)cc1	3.89 µM	6.02 µM	6.01 µM
Cc1ccc(-c2nn(-c3ccccc3)cc2CNc2ccc(Br)cc2)cc1	4.15 µM	6.89 µM	6.76 µM
Cc1ccc(NCc2cn(-c3ccccc3)nc2-c2ccc(C)cc2)cc1	4.55 µM	7.26 µM	7.38 µM
COc1ccc(-c2nn(-c3ccccc3)cc2CNc2ccc(F)cc2)cc1	4.02 µM	5.98 µM	6.58 µM
COc1ccc(-c2nn(-c3ccccc3)cc2CNc2ccc(Cl)cc2)cc1	4.28 µM	6.25 µM	7.18 µM
COc1ccc(-c2nn(-c3ccccc3)cc2CNc2ccc(Br)cc2)cc1	4.96 µM	7.02 µM	8.06 µM
COc1ccc(-c2nn(-c3ccccc3)cc2CNc2ccc(C)cc2)cc1	5.06 µM	8.16 µM	8.38 µM
Cn1cnc2c(NCc3ccccc3)nc(NCCO)nc21 [OLOMOUCINE]	–	130 µM	105 µM
